Compound activity deposited in PubChem by several laboratories.
This is a sample that favours compounds with a hit; in the whole collection about 4.1% have one here.
KCNK9 block: human KCNK9 channel inhibition | Q9NPC2 | HEK293 KCNK9, FluxOR thallium flux fluorescence; hits give low values | B-score at 10 µM | 310,000 compounds, 1.2% hits | AID 488922;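 active means ratio B-score over 3 SD below the library mean, with starting fluorescence within 5 SD of its mean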;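 further: negative B-score means less thallium flux so channel inhibition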
Target sequence (Q9NPC2 whole entry, looked up): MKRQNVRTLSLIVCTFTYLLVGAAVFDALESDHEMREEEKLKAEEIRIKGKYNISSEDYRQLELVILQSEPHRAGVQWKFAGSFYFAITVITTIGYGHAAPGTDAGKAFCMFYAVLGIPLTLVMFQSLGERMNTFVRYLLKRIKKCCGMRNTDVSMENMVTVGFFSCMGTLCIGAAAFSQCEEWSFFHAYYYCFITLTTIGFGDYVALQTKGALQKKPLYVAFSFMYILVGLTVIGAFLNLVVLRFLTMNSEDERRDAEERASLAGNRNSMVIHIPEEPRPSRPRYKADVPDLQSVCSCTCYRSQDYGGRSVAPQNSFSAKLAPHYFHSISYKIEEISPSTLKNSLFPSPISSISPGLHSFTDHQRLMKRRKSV
KCNQ1 inh: blocks the human KCNQ1 potassium channel; P51787; CHO-K1 KCNQ1, FluxOR thallium flux fluorescence; hits give high values; B-score at 10 µM; 310,000 compounds, 1.3% hits; AID 2642;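 active means compounds whose thallium flux B-score, printed positive for inhibition, exceeds three library SD while starting fluorescence stays within three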;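 further: channel opened by potassium depolarization with thallium stimulus after 20 min compound exposure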
hERG rescue: hERG (human) protection from proarrhythmic block; Q12809; CHO-hERG, FluxOR thallium flux, dofetilide IC70 present; activation (rescue from dofetilide block), less the hit threshold, % at 10 µM; 310,000 compounds, 0.51% hits; AID 1511;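 active means activation above the mean of controls blocked by dofetilide plus 5 SD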;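 further: thallium influx through hERG after potassium depolarization seen as dye fluorescence rise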
Cl transport mod: KCC2 (human) Cl- transport modulation; 190,000 compounds, 2.2% hits; Q9H2X9; B-score of Tl+ flux slope (higher = more flux/activation; lower = inhibition) at 10 µM; KCC2 cells, thallium flux FluoZin-2 fluorescence;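 active means thallium flux slope and its plate-corrected score both differing from the plate sample mean at a set confidence after two filtering rounds, in either direction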;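 further: slope of fluorescence scaled to starting intensity during 10 to 20 s after thallium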
KCNQ1 act: potentiators or activators of human KCNQ1 potassium channel; P51787; AID 2648; CHO-K1 KCNQ1, thallium flux FluxOR fluorescence; hits give high values; B-score at 10 µM; 310,000 compounds, 0.35% hits;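 active means fluorescence ratio B-score, a plate-corrected score, at least three library SD, with initial intensity B-score within 5 SD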
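System: CHO-K1 cells stably expressing KCNQ1 / Medium: assay buffer for compound exposure, DMSO matched across wells / Reagent: thallium- and potassium-containing depolarizing buffer / Compound: one concentration, matched DMSO / Incubation: 20 min compound pretreatment at room temperature / Measured by: kinetic FluxOR fluorescence, 10 s baseline plus 110 s post-stimulus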
KCNK3 inh: human KCNK3 channel inhibition, primary screen. CHO-KCNK3 thallium flux, FluxOR fluorescence; hits give low values. AID 602410. O14649. B-score at 10 µM. 340,000 compounds, 0.84% hits;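 active means B-score under library mean minus 4 SD, starting fluorescence ratio at most library mean plus 5 SD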;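 further: more negative B-score means stronger inhibition of thallium flux through KCNK3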
KCNK3 confirm: confirmation of human KCNK3 two-pore domain potassium channel inhibitors; CHO-KCNK3 thallium flux, FluxOR fluorescence; 0% buffer, 100% carvedilol maximal block; 2,400 compounds, 99% hits; shares compounds with KCNK3 inh; ratio percent of control, % at 10 µM;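 active means ratio percent of control, averaged over triplicates, above buffer control mean plus 5 SD, cut at about 64% in these data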;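 further: ratio is the fluorescence rise from min to max over baseline after thallium stimulus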
KCNK3 noninduced: activity in cells without induced KCNK3 expression; shares compounds with KCNK3 inh; non-induced KCNK3 parental cells, FluxOR thallium flux; hits give low values; thallium flux ratio (lower = more inhibition) at 10 µM; 2,400 compounds, 40% hits;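 active means thallium flux ratio, averaged over three wells, more than 5 SD below the buffer control mean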;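 further: host cells are CHO cells without KCNK3 induction; ratio is peak minus trough fluorescence over baseline then normalized to buffer controls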
* = called active by the depositor; i = inactive; . = not tested or not shown.

SMILES	KCNK9 block	KCNQ1 inh	hERG rescue	Cl transport mod	KCNQ1 act	KCNK3 inh	KCNK3 confirm	KCNK3 noninduced
Cc1cccc(N2CCN(C(=O)CSc3nc4ccccc4nc3N3CC(C)OC(C)C3)CC2)c1C (stereo not drawn)	i	i	-5.5	.	i	i	.	.
CCOc1cccc(Nc2ccc([N+](=O)[O-])cn2)c1	i	i	-6.5	.	i	i	.	.
COc1ccc(C(=O)c2ccc(N(C)C)cc2)c(OC)c1	i	i	-9.0	0.374	i	i	.	.
O=C(CSc1ccc(Cl)cc1)N1CCC(c2nc3ccccc3s2)CC1	i	i	-13.9	-2.92	i	-8.84*	126.7*	0.156*
CCOC(=O)CNC(=O)C1c2ccccc2Oc2ccccc21	i	i	-7.6	.	i	-12.4*	50.3*	i
O=C(COc1cccc2cccnc12)N/N=C/c1ccccc1O	i	i	-15.2	-0.293	i	i	.	.
Cc1cc(C)cc(OCC(=O)OCC(=O)c2cc(C)n(C3CC3)c2C)c1	i	i	-6.2	.	i	i	.	.
CC1=C(C(=O)OC(C)C)C(c2cn(-c3ccccc3)nc2-c2cccs2)NC(=O)N1 (stereo not drawn)	i	i	-7.6	0.00226	i	-9.45*	87.0*	i
Cc1nc(C(=O)NNC(=O)Nc2ccccc2)cs1	i	i	-8.9	0.0133	i	i	.	.
O=S(=O)(N1CCCCC1)N1CCN(c2cc(Cl)ccc2Cl)CC1	i	i	-4.3	-1.85	i	-9.16*	111.3*	i
O=C(O)CN1C(=O)/C(=C\c2ccccc2OCc2ccc(Cl)cc2Cl)SC1=S	i	i	-6.4	.	i	i	.	.
COC(=O)C1=C(C)N=C2SCCC(=O)N2C1c1ccc(C(=O)OC)cc1 (stereo not drawn)	i	i	-9.8	0.556	i	-8.91*	78.3*	0.153*
CC(=O)c1ccc(NC(=O)c2ccc(NC(=O)c3ccco3)cc2)cc1	i	i	-5.3	.	i	i	.	.
O=C(Nc1nc(-c2ccc3c(c2)OCO3)cs1)C1COc2ccccc2O1 (stereo not drawn)	i	i	-14.6	2.84	i	-11.1*	108.7*	i
CCCN1CCN(C(=O)Nc2ccc(C(=O)OCC)cc2)CC1	i	i	-11.6	0.879	i	i	.	.
CCC(=O)Nc1nc2ccc([N+](=O)[O-])cc2s1	i	i	-13.9	-0.237	i	i	.	.
CC(C)c1nnc(NC(=O)CSc2nc3ccccc3[nH]2)s1	i	i	-14.9	-0.79	i	i	.	.
CC(=O)N(C)N1c2ccccc2CCc2ccccc21	i	i	-12.5	-0.929	i	-8.79*	108.7*	i
CCCN=C1CC(C)(C)CC(=O)/C1=C(/O)CCC	i	i	-3.2	-0.302	i	-8.95*	99.0*	i
COc1ccccc1CN1CCc2c([nH]c3ccccc23)C1	i	i	-6.6	.	i	i	.	.
Cc1cccc(C(=O)Nc2ccc(O)c3c(=O)cc(-c4ccccc4Cl)oc23)c1	i	i	-4.3	0.129	i	i	.	.
FC(F)Sc1ccc(NC(=S)NC2CCCC2)cc1	i	i	-5.7	-0.357	i	-11.2*	113.3*	i
Cc1sc2ncnc(N3CCN(S(=O)(=O)c4ccc(F)cc4)CC3)c2c1C	i	i	-10.6	.	i	-10.7*	123.7*	0.157*
Cc1cc(Br)ccc1OCCCCN1CCCCC1	i	i	-15.7	1.01	i	i	.	.
CCOc1ccc(C2C(C#N)=C(N)Oc3cc(O)ccc32)cc1OCC (stereo not drawn)	i	i	-6.5	.	i	-9.33*	99.0*	i
SMILES	KCNK9 block	KCNQ1 inh	hERG rescue	Cl transport mod	KCNQ1 act	KCNK3 inh	KCNK3 confirm	KCNK3 noninduced
C#CCOc1ccc(C2C(C#N)=C(N)Oc3cc(O)ccc32)cc1 (stereo not drawn)	i	i	-3.4	.	i	-9.47*	94.7*	i
CCOc1ccc(Nc2nc(C)cc(C)c2C#N)cc1	i	i	-3.9	0.148	i	i	.	.
CC(C)NC(=O)CC(=O)N/N=C/c1cccs1	i	i	-4.9	-0.639	i	i	.	.
COc1ccc(C)cc1NC(=O)c1cc2ccccc2cc1OCC(=O)NCc1ccco1	i	i	0.1	-0.793	i	-13.7*	109.0*	i
O=C(Nn1c(O)c(C=C2N=c3ccccc3=N2)sc1=S)c1ccc(Cl)cc1	i	i	-8.8	.	i	i	.	.
CCCCc1nn(-c2cc(Cl)ccc2OC)c2c1C(=O)CCC2	i	i	-15.0	-2.44	i	-9.17*	95.7*	0.157*
NNC(=O)Cn1nc(Cc2ccccc2)n(N)c1=O	.	.	.	.	.	i	.	.
Cc1cccc(NC(=O)c2nc[nH]c2C(=O)N[C@@H](C)C(=O)OCc2ccccc2)c1	i	i	-3.1	-0.515	i	i	.	.
FC(F)(F)c1ccccc1NC(=S)Nc1cccc(Cl)c1	i	8*	-10.5	2.66	i	-9.64*	93.3*	i
Cc1[nH]c2ccc(F)cc2c1CCN(Cc1ccco1)C(=S)NC(C)(C)C	i	7*	1.0	-0.862	i	-10.5*	119.7*	0.159*
CCCn1nnnc1NCc1ccc(OC)cc1OC	i	i	-2.0	.	i	i	.	.
CCOc1ccc(-c2nc(CSCC(=O)N3CCN(c4cccc(OC)c4)CC3)c(C)o2)cc1	i	i	-15.3	.	i	-12.1*	138.3*	0.153*
CCc1cc(CNC(=O)c2cc(COc3ccc(C)nc3)on2)on1	i	i	-6.1	.	i	-9.42*	0.0	i
O=C(NCC1COc2ccccc2O1)C1CCN(S(=O)(=O)c2ccccc2)CC1 (stereo not drawn)	.	.	.	.	.	i	.	.
CC(=O)Oc1c(/C=C(\C#N)C(N)=O)[nH]c2ccccc12	i	i	-12.4	.	i	-9.01*	101.0*	0.143*
COc1cc2cc(C(=O)N3CCC(Cc4ccccc4)CC3)[nH]c2cc1OC	i	i	-0.1	.	i	i	.	.
CCN(CC)S(=O)(=O)c1cc(-c2nnc(-c3ccc(Br)cc3)o2)ccc1Br	i	i	-3.5	1.76	i	-9.42*	110.3*	0.157*
